{"source": "ChEMBL document CHEMBL3272061", "about": "“Experiments of synthesis of dl-camptothecin. 4. Synthesis and antileukemic activity of dl-camptothecin analogues” (J Med Chem, 1976)", "key": {"[1]": {"tested_on": "L1210", "experiment": "Antileukemic activity against mouse L1210 cells allografted in BDF1 mouse assessed as host survival at 5.56 umol/kg, ip after 30 days", "type": "functional, organism-based", "in_short": "(§1)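 BDF1 mice, 5 weeks old, were inoculated ip with 5×10^5 L1210 cells in 0.1 ml saline. Test groups were 4 male and 4 female mice; controls were 5 male and 5 female. Insoluble compounds were suspended in vehicle. Dosing was ip, either once on the day after inoculation or daily for 5 days. Read-out was increase in life span over controls. Mice alive beyond 30 days were counted as 30 days and scored as survivors.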"}, "[2]": {"tested_on": "L1210", "experiment": "Antileukemic activity against mouse L1210 cells allografted in BDF1 mouse assessed as increase in life span of host at 130 umol/kg, ip relative to control", "type": "functional", "in_short": "as §1"}, "[3]": {"tested_on": "L1210", "experiment": "Antileukemic activity against mouse L1210 cells allografted in BDF1 mouse assessed as increase in life span of host at 26 umol/kg, ip relative to control", "type": "functional", "in_short": "(§2)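 BDF1 mice, 5 weeks old, were inoculated ip with 5×10^5 L1210 cells; test groups had 4 males and 4 females, controls 5 males and 5 females. A single ip dose was given on the day after inoculation, as a suspension in vehicle for the insoluble compounds. Read-out was increase in life span over controls, with survivors past 30 days counted as 30 days.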"}, "[4]": {"experiment": "Solubility of the compound", "type": "physicochemical"}, "[5]": {"tested_on": "L1210", "experiment": "Antileukemic activity against mouse L1210 cells allografted in BDF1 mouse assessed as increase in life span of host at 65.1 umol/kg, ip relative to control", "type": "functional", "in_short": "as §2"}, "[6]": {"tested_on": "L1210", "experiment": "Antileukemic activity against mouse L1210 cells allografted in BDF1 mouse assessed as host survival at 65.1 umol/kg, ip after 30 days", "type": "functional, organism-based", "in_short": "(§3)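 BDF1 mice, 5 weeks old; test groups four males + four females, controls five + five. 5×10^5 L1210 cells in 0.1 ml saline given ip. Compound, suspended in suspending vehicle (sodium salt dissolved), injected ip once on the day after inoculation. Survival followed to 30 days; mice surviving beyond 30 days counted as 30 days and scored as survivor fraction; activity as increased life span over controls.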"}, "[7]": {"tested_on": "L1210", "experiment": "Antileukemic activity against mouse L1210 cells allografted in BDF1 mouse assessed as host survival at 26 umol/kg, ip after 30 days", "type": "functional, organism-based", "in_short": "as §3"}, "[8]": {"tested_on": "L1210", "experiment": "Antileukemic activity against mouse L1210 cells allografted in BDF1 mouse assessed as host survival at 130 umol/kg, ip after 30 days", "type": "functional, organism-based", "in_short": "as §3"}, "[9]": {"tested_on": "L1210", "experiment": "Antileukemic activity against mouse L1210 cells allografted in BDF1 mouse assessed as increase in life span of host at 139 umol/kg, ip relative to control", "type": "functional", "in_short": "as §1"}, "[10]": {"tested_on": "L1210", "experiment": "Antileukemic activity against mouse L1210 cells allografted in BDF1 mouse assessed as host survival at 139 umol/kg, ip after 30 days", "type": "functional, organism-based", "in_short": "as §1"}, "[11]": {"tested_on": "L1210", "experiment": "Antileukemic activity against mouse L1210 cells allografted in BDF1 mouse assessed as host survival at 5.58 umol/kg, ip after 30 days", "type": "functional, organism-based", "conditions": "5.56 umol/kg, in the assay text read “5.56 umol/kg” for “5.58 umol/kg”", "in_short": "as §3"}, "[12]": {"tested_on": "L1210", "experiment": "Antileukemic activity against mouse L1210 cells allografted in BDF1 mouse assessed as host survival at 27.8 umol/kg, ip after 30 days", "type": "functional, organism-based", "in_short": "as §1"}, "[13]": {"tested_on": "L1210", "experiment": "Antileukemic activity against mouse L1210 cells allografted in BDF1 mouse assessed as increase in life span of host at 69.4 umol/kg, ip relative to control", "type": "functional", "in_short": "as §2"}, "[14]": {"tested_on": "L1210", "experiment": "Antileukemic activity against mouse L1210 cells allografted in BDF1 mouse assessed as host survival at 69.4 umol/kg, ip after 30 days", "type": "functional, organism-based", "in_short": "as §3"}, "[15]": {"tested_on": "L1210", "experiment": "Antileukemic activity against mouse L1210 cells allografted in BDF1 mouse assessed as host survival at 25 umol/kg, sc qd for 5 days measured after 30 days", "type": "functional, organism-based"}, "[16]": {"tested_on": "L1210", "experiment": "Antileukemic activity against mouse L1210 cells allografted in BDF1 mouse assessed as host survival at 1 umol/kg, ip qd for 5 days measured after 30 days", "type": "functional, organism-based", "in_short": "as §1"}, "[17]": {"tested_on": "L1210", "experiment": "Antileukemic activity against mouse L1210 cells allografted in BDF1 mouse assessed as host survival at 5 umol/kg, po qd for 5 days measured after 30 days", "type": "functional, organism-based"}, "[18]": {"tested_on": "L1210", "experiment": "Antileukemic activity against mouse L1210 cells allografted in BDF1 mouse assessed as host survival at 25 umol/kg, po qd for 4 days measured after 30 days", "type": "functional, organism-based"}, "[19]": {"tested_on": "L1210", "experiment": "Antileukemic activity against mouse L1210 cells allografted in BDF1 mouse assessed as host survival at 5 umol/kg, ip qd for 5 days measured after 30 days", "type": "functional, organism-based", "in_short": "as §1"}, "[20]": {"tested_on": "L1210", "experiment": "Antileukemic activity against mouse L1210 cells allografted in BDF1 mouse assessed as host survival at 1 umol/kg, sc qd for 5 days measured after 30 days", "type": "functional, organism-based"}, "[21]": {"tested_on": "L1210", "experiment": "Antileukemic activity against mouse L1210 cells allografted in BDF1 mouse assessed as host survival at 5 umol/kg, sc qd for 5 days measured after 30 days", "type": "functional, organism-based"}, "[22]": {"tested_on": "L1210", "experiment": "Antileukemic activity against mouse L1210 cells allografted in BDF1 mouse assessed as host survival at 12.5 umol/kg, ip qd for 5 days measured after 30 days", "type": "functional, organism-based", "in_short": "as §1"}, "[23]": {"tested_on": "L1210", "experiment": "Antileukemic activity against mouse L1210 cells allografted in BDF1 mouse assessed as host survival at 12.5 umol/kg, po qd for 5 days measured after 30 days", "type": "functional, organism-based"}, "[24]": {"tested_on": "L1210", "experiment": "Antileukemic activity against mouse L1210 cells allografted in BDF1 mouse assessed as increase in life span of host at 65.8 umol/kg, ip relative to control", "type": "functional", "in_short": "as §2"}, "[25]": {"tested_on": "L1210", "experiment": "Antileukemic activity against mouse L1210 cells allografted in BDF1 mouse assessed as increase in life span of host at 27.8 umol/kg, ip relative to control", "type": "functional", "in_short": "as §2"}, "[26]": {"tested_on": "L1210", "experiment": "Antileukemic activity against mouse L1210 cells allografted in BDF1 mouse assessed as increase in life span of host at 132 umol/kg, ip relative to control", "type": "functional", "in_short": "as §1"}, "[27]": {"tested_on": "L1210", "experiment": "Antileukemic activity against mouse L1210 cells allografted in BDF1 mouse assessed as host survival at 132 umol/kg, ip after 30 days", "type": "functional, organism-based", "in_short": "as §1"}, "[28]": {"tested_on": "L1210", "experiment": "Antileukemic activity against mouse L1210 cells allografted in BDF1 mouse assessed as increase in life span of host at 26.3 umol/kg, ip relative to control", "type": "functional", "in_short": "as §2"}, "[29]": {"tested_on": "L1210", "experiment": "Antileukemic activity against mouse L1210 cells allografted in BDF1 mouse assessed as increase in life span of host at 5.56 umol/kg, ip relative to control", "type": "functional", "in_short": "as §2"}, "[30]": {"tested_on": "L1210", "experiment": "Antileukemic activity against mouse L1210 cells allografted in BDF1 mouse assessed as host survival at 65.8 umol/kg, ip after 30 days", "type": "functional, organism-based", "in_short": "as §1"}}, "note": "Calls of active or inactive are those of the source. The rule behind the calls is not given here.", "data": [{"molecule": "C=CCC1(CC=C)C(=O)OCc2c1cc1n(c2=O)Cc2cc3ccccc3nc2-1", "values": [{"measurement": "Activity", "setting": "[1]", "result": "inactive"}, {"measurement": "ILS at 130 µmol/kg", "setting": "[2]", "result": 1, "unit": "%"}, {"measurement": "ILS at 26 µmol/kg", "setting": "[3]", "result": -8, "unit": "%"}, {"measurement": "solubility", "setting": "[4]", "result": "Insoluble"}, {"measurement": "ILS at 65.1 µmol/kg", "setting": "[5]", "result": 5, "unit": "%"}, {"measurement": "Activity", "setting": "[6]", "result": "inactive"}, {"measurement": "Activity", "setting": "[7]", "result": "inactive"}, {"measurement": "Activity", "setting": "[8]", "result": "inactive"}]}, {"molecule": "CCC1(CC)C(=O)OCc2c1cc1n(c2=O)Cc2cc3ccccc3nc2-1", "values": [{"measurement": "ILS at 139 µmol/kg", "setting": "[9]", "result": -11, "unit": "%"}, {"measurement": "Activity", "setting": "[10]", "result": "inactive"}, {"measurement": "Activity", "setting": "[11]", "result": "inactive"}, {"measurement": "Activity", "setting": "[12]", "result": "inactive"}, {"measurement": "ILS at 69.4 µmol/kg", "setting": "[13]", "result": 5, "unit": "%"}, {"measurement": "Activity", "setting": "[14]", "result": "inactive"}, {"measurement": "solubility", "setting": "[4]", "result": "Insoluble"}]}, {"molecule": "C=CCC1(O)C(=O)OCc2c1cc1n(c2=O)Cc2cc3ccccc3nc2-1", "note": "(stereo not drawn)", "values": [{"measurement": "Activity", "setting": "[15]", "result": "inactive"}, {"measurement": "Activity", "setting": "[16]", "result": "inactive"}, {"measurement": "Activity", "setting": "[17]", "result": "inactive"}, {"measurement": "Activity", "setting": "[18]", "result": "inactive"}, {"measurement": "Activity", "setting": "[19]", "result": "inactive"}, {"measurement": "Activity", "setting": "[20]", "result": "inactive"}, {"measurement": "Activity", "setting": "[21]", "result": "inactive"}, {"measurement": "Activity", "setting": "[22]", "result": "inactive"}, {"measurement": "Activity", "setting": "[23]", "result": "inactive"}]}, {"molecule": "CCC1(O)C(=O)OCc2c1cc1n(c2=O)CC2Cc3ccccc3N(C=O)C12", "note": "(mixture of isomers)", "values": [{"measurement": "ILS at 65.8 µmol/kg", "setting": "[24]", "result": -9, "unit": "%"}, {"measurement": "ILS at 27.8 µmol/kg", "setting": "[25]", "result": "> 244", "unit": "%"}, {"measurement": "Activity", "setting": "[1]", "result": "inactive"}, {"measurement": "ILS at 132 µmol/kg", "setting": "[26]", "result": -3, "unit": "%"}, {"measurement": "Activity", "setting": "[27]", "result": "inactive"}, {"measurement": "ILS at 26.3 µmol/kg", "setting": "[28]", "result": -6, "unit": "%"}, {"measurement": "ILS at 5.56 µmol/kg", "setting": "[29]", "result": 34, "unit": "%"}, {"measurement": "Activity", "setting": "[30]", "result": "inactive"}, {"measurement": "solubility", "setting": "[4]", "result": "Insoluble"}]}]}
